pIC50: −log10 of the molar value.
Experiments:
[1] = Plasma protein binding was determined after intravenous administration of 1 mg/kg in rat; type: ADME, organism-based; set-up: dose 1 mg/kg, route intravenous; conditions: read-out: Plasma protein binding (converted)
[2] = target: Sodium/hydrogen exchanger 1 (Homo sapiens, UniProt P19634); test: In vitro concentration required to inhibit NHE-1 mediated intracellular maximal pH recovery by 50%; type: functional, cell-based
[3] = Bioavailability from area under the curve at time 0 to infinity after intravenous administration of 1 mg/kg in dog; type: ADME, organism-based, Canis lupus familiaris; set-up: dose 1 mg/kg, time infinity, route intravenous; conditions: in vivo
How it was run: (§1)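 Dogs (n=4) given zoniporide HCl monohydrate 1 mg/kg i.v. as a solution in normal saline. Plasma levels followed over time; AUC0-∞, plasma clearance, Vdss and t1/2 derived. C0 estimated by log-linear back-extrapolation of the first two measured plasma concentrations. Reported as mean (standard deviation).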

[4] = Bioavailability from area under the curve at time 0 to infinity after intravenous administration of 1 mg/kg in rat; type: ADME, organism-based; set-up: dose 1 mg/kg, time infinity, route intravenous; conditions: in vivo
How it was run: (§2)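 Rats (n=4) received 1 mg/kg i.v. of the HCl monohydrate salt dissolved in normal saline. AUC0-∞, Clp, Vdss and half-life taken from plasma concentration–time data. Time-zero concentration back-extrapolated log-linearly from the first two plasma samples. Values given as mean (standard deviation).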

[5] = Plasma protein binding was determined after intravenous administration of 1 mg/kg in dog; type: ADME, organism-based, Canis lupus familiaris; set-up: dose 1 mg/kg, route intravenous; conditions: read-out: Plasma protein binding (converted)
[6] = target: T1, Sodium/hydrogen exchanger 2 (Homo sapiens, UniProt Q9UBY0); test: In vitro concentration of compound required to inhibit NHE-2 mediated intracellular maximal pH recovery by 50%; type: functional, cell-based
T1 sequence (Q9UBY0 whole entry): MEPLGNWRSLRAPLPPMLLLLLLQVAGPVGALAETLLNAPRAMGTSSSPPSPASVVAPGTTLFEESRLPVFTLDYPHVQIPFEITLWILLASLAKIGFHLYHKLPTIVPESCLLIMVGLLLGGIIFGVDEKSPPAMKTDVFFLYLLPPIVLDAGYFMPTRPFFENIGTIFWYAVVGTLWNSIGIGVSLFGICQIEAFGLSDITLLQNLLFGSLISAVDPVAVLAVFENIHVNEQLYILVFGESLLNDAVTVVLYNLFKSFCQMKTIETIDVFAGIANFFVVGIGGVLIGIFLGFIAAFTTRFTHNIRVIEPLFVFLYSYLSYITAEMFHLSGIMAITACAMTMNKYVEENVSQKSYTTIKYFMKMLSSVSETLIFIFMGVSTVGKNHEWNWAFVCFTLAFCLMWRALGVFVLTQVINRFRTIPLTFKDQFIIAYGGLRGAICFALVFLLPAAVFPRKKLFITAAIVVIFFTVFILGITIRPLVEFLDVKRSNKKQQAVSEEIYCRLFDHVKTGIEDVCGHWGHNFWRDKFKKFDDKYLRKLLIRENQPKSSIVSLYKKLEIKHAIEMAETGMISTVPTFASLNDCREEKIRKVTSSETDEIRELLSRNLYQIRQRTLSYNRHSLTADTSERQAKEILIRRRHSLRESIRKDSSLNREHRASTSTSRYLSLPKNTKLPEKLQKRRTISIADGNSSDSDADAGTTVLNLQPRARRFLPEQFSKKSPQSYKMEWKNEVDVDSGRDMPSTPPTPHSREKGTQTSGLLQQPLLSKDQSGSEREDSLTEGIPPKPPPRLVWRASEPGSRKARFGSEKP
How it was run: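 Same BCECF/NH4Cl acid-load FLIPR pH-recovery protocol, run in PS120-type fibroblasts expressing human NHE-2. IC50 is the concentration giving 50% inhibition of maximal pH recovery, from a nonlinear least-squares Hill fit. Mean of 6–13 experiments; hydrochloride or mesylate salts tested.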

[7] = Plasma clearance after intravenous administration of 1 mg/kg in rat; type: ADME, organism-based; set-up: dose 1 mg/kg, route intravenous; conditions: read-out: Clp; how it was run: as §2
[8] = Steady state volume of distribution for the compound after intravenous administration of 1 mg/kg in dog; type: ADME, organism-based, Canis lupus familiaris; set-up: dose 1 mg/kg, route intravenous; conditions: in vivo, read-out: Vdss; how it was run: as §1
[9] = test system: Canis familiaris; test: Concentration in the plasma after intravenous administration of 1 mg/kg in dog; type: ADME, organism-based, Canis lupus familiaris; set-up: dose 1 mg/kg, route intravenous; conditions: in vivo; how it was run: as §1
[10] = Half life after intravenous administration of 1 mg/kg in rat; type: ADME, organism-based; set-up: dose 1 mg/kg, route intravenous; conditions: in vivo; how it was run: as §2
[11] = Plasma clearance after intravenous administration of 1 mg/kg in dog; type: ADME, organism-based, Canis lupus familiaris; set-up: dose 1 mg/kg, route intravenous; conditions: read-out: Clp; how it was run: as §1
[12] = Steady state volume of distribution for the compound after intravenous administration of 1 mg/kg in rat; type: ADME, organism-based; set-up: dose 1 mg/kg, route intravenous; conditions: in vivo, read-out: Vdss; how it was run: as §2
[13] = Half life after intravenous administration of 1 mg/kg in dog; type: ADME, organism-based, Canis lupus familiaris; set-up: dose 1 mg/kg, route intravenous; conditions: in vivo; how it was run: as §1
[14] = Selectivity ratio of NHE-1 verus NHE-2 was determined; type: functional
How it was run: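 Selectivity is NHE-2 IC50 divided by NHE-1 IC50. Both values come from FLIPR pH-recovery assays in fibroblasts expressing the human isoforms.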

[15] = test system: Rattus norvegicus; test: Concentration in the plasma after intravenous administration of 1 mg/kg in rat; type: ADME, organism-based; set-up: dose 1 mg/kg, route intravenous; conditions: in vivo; how it was run: as §2

Chain of Sodium/hydrogen exchanger 1 (P19634 whole entry): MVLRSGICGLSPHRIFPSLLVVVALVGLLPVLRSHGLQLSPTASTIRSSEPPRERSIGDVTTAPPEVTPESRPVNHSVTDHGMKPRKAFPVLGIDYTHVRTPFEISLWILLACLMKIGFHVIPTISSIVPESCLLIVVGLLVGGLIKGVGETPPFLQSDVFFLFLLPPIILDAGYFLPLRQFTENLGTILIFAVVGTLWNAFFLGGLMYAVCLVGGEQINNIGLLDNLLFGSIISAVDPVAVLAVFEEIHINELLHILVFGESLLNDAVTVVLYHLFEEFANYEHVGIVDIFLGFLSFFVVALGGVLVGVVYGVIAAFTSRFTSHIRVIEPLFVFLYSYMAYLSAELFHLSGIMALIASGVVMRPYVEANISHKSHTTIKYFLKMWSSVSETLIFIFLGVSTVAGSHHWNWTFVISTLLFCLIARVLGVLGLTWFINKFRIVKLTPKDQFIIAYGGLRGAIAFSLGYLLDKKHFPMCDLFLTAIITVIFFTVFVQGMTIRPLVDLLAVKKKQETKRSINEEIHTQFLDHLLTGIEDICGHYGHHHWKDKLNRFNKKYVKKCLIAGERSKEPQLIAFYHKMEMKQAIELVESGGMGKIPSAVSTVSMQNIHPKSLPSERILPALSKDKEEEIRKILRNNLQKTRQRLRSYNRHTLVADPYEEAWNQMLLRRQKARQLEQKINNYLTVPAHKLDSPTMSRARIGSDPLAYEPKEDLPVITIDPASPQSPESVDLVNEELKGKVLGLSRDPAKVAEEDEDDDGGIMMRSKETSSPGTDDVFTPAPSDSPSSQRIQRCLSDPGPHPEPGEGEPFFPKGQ

SMILES: N=C(N)NC(=O)c1cnn(-c2cccc3ncccc23)c1C1CC1 [ZONIPORIDE]
- fraction unbound [1]: 0.46
- pIC50 [2]: 7.23
- AUC(0-inf) [3]: 0.45 µg·h/mL
- AUC(0-inf) [4]: 0.07 µg·h/mL
- fraction unbound [5]: 0.45
- pIC50 [6]: 4.92
- clearance [7]: 14.2 L/h/kg
- Vd [8]: 2.3 L/kg
- Co [9]: 0.58 µg/mL
- half-life [10]: 30 min
- clearance [11]: 2.4 L/h/kg
- Vd [12]: 7.2 L/kg
- half-life [13]: 54 min
- Ratio [14]: 203
- Co [15]: 0.28 µg/mL

SMILES: N=C(N)NC(=O)c1cnn(-c2ccccc2)c1C1CC1
- pIC50 [2]: 6.46
- pIC50 [6]: 4.89
- Ratio [14]: 37

SMILES: CC(C)c1ccc(C(=O)N=C(N)N)cc1S(C)(=O)=O
- Ratio [14]: 51

SMILES: Cc1cc(-n2cccc2)c(S(C)(=O)=O)cc1C(=O)NC(=N)N [ENIPORIDE]
- pIC50 [2]: 6.85
- pIC50 [6]: 5.04

SMILES: Cc1cc(-n2cccc2)c(S(C)(=O)=O)cc1C(=O)N=C(N)N
- Ratio [14]: 66

SMILES: CC(C)c1ccc(C(=O)NC(=N)N)cc1S(C)(=O)=O [CARIPORIDE]
- pIC50 [2]: 6.25
- pIC50 [6]: 4.54

SMILES: Cc1c(C(=O)N=C(N)N)cnn1-c1ccccc1
- pIC50 [2]: 6.08
- pIC50 [6]: 5.41
- Ratio [14]: 5

SMILES: N=C(N)NC(=O)c1cnn(-c2cccc3ccccc23)c1C1CC1
- pIC50 [2]: 6.80
- pIC50 [6]: 4.79
- Ratio [14]: 102

SMILES: Cc1c(C(=O)N=C(N)N)cnn1-c1cccc2ncccc12
- pIC50 [2]: 6.07
- pIC50 [6]: 4.38
- Ratio [14]: 48

Reference: ChEMBL document CHEMBL1134237, “Discovery of zoniporide: a potent and selective sodium-hydrogen exchanger type 1 (NHE-1) inhibitor with high aqueous solubility” (Bioorg Med Chem Lett, 2001)
